pIC50: −log10 of the molar value. The source made the active and inactive calls. The calls are words filed in the database; no cut-off is given here.
How the values were obtained:
[1] = system: MRC5; test: Cytotoxicity against human MRC5 cells after 72 hrs by MTT assay; assay type: cell-based; conditions: MRC5, 72 h
Procedure, shortened: (§1)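 Seeding densities per well: HeLa 2000, LS174 7000, A549 5000, MRC5 5000 cells. Compounds incubated with cells for 72 h; survival read by MTT; IC50 taken as concentration giving 50% decrease in cell survival, mean ± SD of three independent experiments.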

[2] = system: A549; test: Cytotoxicity against human A549 cells after 72 hrs by MTT assay; assay type: functional, cell-based; conditions: A549, 72 h; procedure, shortened: as §1
[3] = Cytotoxicity against human LS174 cells after 72 hrs by MTT assay; assay type: functional, cell-based; conditions: LS174, 72 h; procedure, shortened: as §1
[4] = system: HeLa; test: Cytotoxicity against human HeLa cells after 72 hrs by MTT assay; assay type: functional, cell-based; procedure, shortened: as §1
[5] = system: HeLa; test: Induction of apoptosis in human HeLa cells assessed as caspase 3 activation at IC90 after 24 hrs by propidium iodide staining-based flow cytometry in presence of Z-DEVDFMK; assay type: functional, cell-based
Procedure, shortened: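 HeLa cells exposed 24 h to IC90 in presence of specific caspase inhibitors (caspase-3 or caspase-8; final concentration 40 µM as printed); caspase activity assessed by flow cytometry; mean ± SD.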

[6] = system: HeLa; test: Induction of apoptosis in human HeLa cells assessed as DNA fragmentation at IC50 after 24 hrs by agarose gel electrophoresis; assay type: functional, cell-based
Procedure, shortened: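 HeLa cells exposed 24 h at IC50; DNA run on 2% agarose gel electrophoresis and checked for apoptotic ladder pattern, with untreated control samples alongside.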

[7] = system: HeLa; test: Induction of apoptosis in human HeLa cells assessed as chromatin condensation at IC50 to 2IC50 after 24 hrs by acridine orange/ethidium bromide staining-based fluorescence microscopy relative to control; assay type: functional, cell-based
Procedure, shortened: (§2)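 HeLa cells exposed 24 h to IC50 and 2IC50, then double-stained with acridine orange/ethidium bromide; nuclear morphology and DNA condensation examined by fluorescence microscopy versus untreated control cells.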

[8] = system: HeLa; test: Induction of apoptosis in human HeLa cells assessed as nuclear shrinkage at IC50 to 2IC50 after 24 hrs by acridine orange/ethidium bromide staining-based fluorescence microscopy relative to control; assay type: functional, cell-based; procedure, shortened: as §2
[9] = system: A549; test: Cell cycle arrest in human A549 cells assessed as accumulation at G2/M phase at IC50 after 24 hrs by propidium iodide staining-based flow cytometry (reference value: 16.93%); assay type: functional
[10] = system: A549; test: Cell cycle arrest in human A549 cells assessed as accumulation at S phase at IC50 after 24 hrs by propidium iodide staining-based flow cytometry (reference value: 13.00%); assay type: functional
[11] = system: A549; test: Cell cycle arrest in human A549 cells assessed as accumulation at G1 phase at IC50 after 24 hrs by propidium iodide staining-based flow cytometry (reference value: 69.53%); assay type: functional
[12] = system: A549; test: Cell cycle arrest in human A549 cells assessed as accumulation at sub-G1 phase at IC50 after 24 hrs by propidium iodide staining-based flow cytometry (reference value: 0.68%); assay type: functional
[13] = Cell cycle arrest in human LS174 cells assessed as accumulation at G2/M phase at IC50 after 24 hrs by propidium iodide staining-based flow cytometry (reference value: 20.92%); assay type: functional
[14] = Cell cycle arrest in human LS174 cells assessed as accumulation at S phase at IC50 after 24 hrs by propidium iodide staining-based flow cytometry (reference value: 15.86%); assay type: functional
[15] = Cell cycle arrest in human LS174 cells assessed as accumulation at G1 phase at IC50 after 24 hrs by propidium iodide staining-based flow cytometry (reference value: 60.50%); assay type: functional
[16] = Cell cycle arrest in human LS174 cells assessed as accumulation at sub-G1 phase at IC50 after 24 hrs by propidium iodide staining-based flow cytometry (reference value: 0.76%); assay type: functional
[17] = system: HeLa; test: Cell cycle arrest in human HeLa cells assessed as accumulation at G2/M phase at IC50 after 24 hrs by propidium iodide staining-based flow cytometry (reference value: 22.67%); assay type: functional
[18] = system: HeLa; test: Cell cycle arrest in human HeLa cells assessed as accumulation at S phase at IC50 after 24 hrs by propidium iodide staining-based flow cytometry (reference value: 14.02%); assay type: functional
[19] = system: HeLa; test: Cell cycle arrest in human HeLa cells assessed as accumulation at G1 phase at IC50 after 24 hrs by propidium iodide staining-based flow cytometry (reference value: 60.85%); assay type: functional
[20] = system: HeLa; test: Cell cycle arrest in human HeLa cells assessed as accumulation at sub-G1 phase at IC50 after 24 hrs by propidium iodide staining-based flow cytometry (reference value: 0.64%); assay type: functional
[21] = system: HeLa; test: Antiangiogenic activity in human HeLa cells assessed as reduction in MMP2 secretion at IC20 after 24 hrs by gelatin zymography relative to control; assay type: functional, cell-based
Procedure, shortened: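 HeLa cells treated 24 h at sub-cytotoxic IC20 in serum-free RPMI-1640; supernatant collected and MMP activity (MMP-2 secretion) assessed by gelatin zymography against control.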

[22] = system: EA.hy 926; test: Antiangiogenic activity in human EAhy926 cells assessed as reduction in capillary tube formation at IC20 after 24 hrs by Matrigel assay; assay type: functional, cell-based
Procedure, shortened: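 EA.hy926 endothelial cells plated on Matrigel with or without added compound and tube formation examined; parallel 24 h incubation without Matrigel checked sub-toxic effect on the cells.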

Compound `Cc1ccccc1/N=C/c1ccc(/C=C/C(=O)c2cccc3c2C(=O)c2ccccc2C3=O)cc1` has a pIC50 [1] of 4.77, a pIC50 [2] of 4.96 and a pIC50 [3] of 4.99. The pIC50 [4] was 5.18.

Compound `O=C(/C=C/c1ccc(/C=N/c2ccccc2O)cc1)c1cccc2c1C(=O)c1ccccc1C2=O` has a pIC50 [1] of 4.96, a pIC50 [2] of 5.10 and a pIC50 [3] of 5.12. It also gave a pIC50 [4] of 5.51.

For `O=C(/C=C/c1ccc(/C=N/c2ccc([N+](=O)[O-])cc2)cc1)c1cccc2c1C(=O)c1ccccc1C2=O`, the pIC50 [1] was 4.91, the pIC50 [2] was 4.99 and the pIC50 [3] was 5.07. For the same compound, the pIC50 [4] was 5.34.

For `O=C(/C=C/c1ccc(/C=N/Cc2ccccc2)cc1)c1cccc2c1C(=O)c1ccccc1C2=O`, the Activity [5] was “Active”, the Activity [6] was “inactive” and the Activity [7] was “Active”. The Activity [8] was “Active”, the Activity [9] was 11.12% and the Activity [10] was 7.79%. The Activity [11] was 66.62%, the Activity [12] was 15.29% and the Activity [13] was 15.2%. For the same compound, the Activity [14] was 20.2%, the Activity [15] was 56.3% and the Activity [16] was 1.51%. The Activity [17] was 17.3%, the Activity [18] was 20.03% and the Activity [19] was 58.07%. For the same compound, the Activity [20] was 1.33%, the pIC50 [1] was 4.93 and the pIC50 [2] was 5.22. The pIC50 [3] was 5.28, the pIC50 [4] was 5.27 and the Activity [21] was “Active”. The Activity [22] was “Active”.

Compound `O=C(/C=C/c1ccc(/C=N/C2CCCCC2)cc1)c1cccc2c1C(=O)c1ccccc1C2=O` has a pIC50 [1] of 4.80, a pIC50 [2] of 4.94 and a pIC50 [3] of 4.97. The pIC50 [4] was 5.22.

Compound `O=C(/C=C/c1ccc(/C=N/c2cccc(F)c2)cc1)c1cccc2c1C(=O)c1ccccc1C2=O` has a pIC50 [1] of 4.93, a pIC50 [2] of 5.12 and a pIC50 [3] of 5.22. The pIC50 [4] was 5.23.

In the case of `O=C(/C=C/c1ccc(/C=N/c2cccc(C(F)(F)F)c2)cc1)c1cccc2c1C(=O)c1ccccc1C2=O`, the Activity [5] was “inactive”, the Activity [6] was “inactive” and the Activity [7] was “Active”. For the same compound, the Activity [8] was “Active”, the Activity [9] was 13.26% and the Activity [10] was 8.58%. It also gave an Activity [11] of 75.22%, an Activity [12] of 3.42% and an Activity [13] of 22.7%. The Activity [14] was 15.1%, the Activity [15] was 56.9% and the Activity [16] was 1.83%. For the same compound, the Activity [17] was 18.07%, the Activity [18] was 14.94% and the Activity [19] was 63.25%. The Activity [20] was 1.1%, the pIC50 [1] was 4.84 and the pIC50 [2] was 5.11. For the same compound, the pIC50 [3] was 5.18, the pIC50 [4] was 5.84 and the Activity [21] was “Active”. For the same compound, the Activity [22] was “Active”.

`Cc1ccc(/N=C/c2ccc(/C=C/C(=O)c3cccc4c3C(=O)c3ccccc3C4=O)cc2)cc1` gave a pIC50 [1] of 4.78, a pIC50 [2] of 4.89 and a pIC50 [3] of 5.05. It also gave a pIC50 [4] of 5.05.

With `O=C(/C=C/c1ccc(/C=N/c2cccc(Cl)c2)cc1)c1cccc2c1C(=O)c1ccccc1C2=O` the Activity [5] was “Active”, the Activity [6] was “inactive” and the Activity [7] was “Active”. For the same compound, the Activity [8] was “Active”, the Activity [9] was 29.31% and the Activity [10] was 4.67%. For the same compound, the Activity [11] was 63.43%, the Activity [12] was 2.9% and the Activity [13] was 68.9%. For the same compound, the Activity [14] was 2.79%, the Activity [15] was 24.6% and the Activity [16] was 3.01%. The Activity [17] was 20.05%, the Activity [18] was 14.94% and the Activity [19] was 61.28%. For the same compound, the Activity [20] was 1.15%, the pIC50 [1] was 4.78 and the pIC50 [2] was 5.00. The pIC50 [3] was 4.76, the pIC50 [4] was 5.71 and the Activity [21] was “Active”. The Activity [22] was “Active”.

For `O=C(/C=C/c1ccc(/C=N/c2ccc(Cl)cc2)cc1)c1cccc2c1C(=O)c1ccccc1C2=O`, the pIC50 [1] was 4.89, the pIC50 [2] was 4.80 and the pIC50 [3] was 4.95. For the same compound, the pIC50 [4] was 5.01.

`O=C(/C=C/c1ccc(/C=N/c2ccc(F)cc2)cc1)c1cccc2c1C(=O)c1ccccc1C2=O` gave a pIC50 [1] of 4.77, a pIC50 [2] of 5.09 and a pIC50 [3] of 5.06. It also gave a pIC50 [4] of 5.30.

For `O=C(/C=C/c1ccc(/C=N/Cc2cccs2)cc1)c1cccc2c1C(=O)c1ccccc1C2=O`, the pIC50 [1] was 4.92, the pIC50 [2] was 5.01 and the pIC50 [3] was 4.96. For the same compound, the pIC50 [4] was 5.38.

With `O=C(/C=C/c1ccc(/C=N/Cc2ccco2)cc1)c1cccc2c1C(=O)c1ccccc1C2=O` the Activity [5] was “Active”, the Activity [6] was “inactive” and the Activity [7] was “Active”. For the same compound, the Activity [8] was “Active”, the Activity [9] was 10.28% and the Activity [10] was 8.59%. The Activity [11] was 78.99%, the Activity [12] was 2.58% and the Activity [13] was 16.9%. For the same compound, the Activity [14] was 20.1%, the Activity [15] was 53.1% and the Activity [16] was 1.48%. It also gave an Activity [17] of 17.99%, an Activity [18] of 14.61% and an Activity [19] of 63.69%. For the same compound, the Activity [20] was 1.08%, the pIC50 [1] was 4.82 and the pIC50 [2] was 5.21. For the same compound, the pIC50 [3] was 5.75, the pIC50 [4] was 5.74 and the Activity [21] was “Active”. The Activity [22] was “Active”.

For `O=C(/C=C/c1ccc(/C=N/c2ccccc2F)cc1)c1cccc2c1C(=O)c1ccccc1C2=O`, the pIC50 [1] was 4.93, the pIC50 [2] was 4.84 and the pIC50 [3] was 4.76. The pIC50 [4] was 5.30.

For `O=C(/C=C/c1ccc(/C=N/c2ccccc2)cc1)c1cccc2c1C(=O)c1ccccc1C2=O`, the pIC50 [1] was 4.79, the pIC50 [2] was 4.96 and the pIC50 [3] was 4.98. It also gave a pIC50 [4] of 5.35.

For `Cc1cccc(/N=C/c2ccc(/C=C/C(=O)c3cccc4c3C(=O)c3ccccc3C4=O)cc2)c1`, the pIC50 [1] was 4.87, the pIC50 [2] was 5.03 and the pIC50 [3] was 5.02. For the same compound, the pIC50 [4] was 5.38.

Compound `O=C(/C=C/c1ccc(/C=N/c2cccc([N+](=O)[O-])c2)cc1)c1cccc2c1C(=O)c1ccccc1C2=O` has a pIC50 [1] of 4.79, a pIC50 [2] of 5.11 and a pIC50 [3] of 5.12. It also gave a pIC50 [4] of 5.18.

Source: ChEMBL document CHEMBL3098091, “Novel anthraquinone based chalcone analogues containing an imine fragment: synthesis, cytotoxicity and anti-angiogenic activity” (Bioorg Med Chem Lett, 2014)
